Here are results for two compounds from ChEMBL document CHEMBL3272313, “3-Hydroxy-17-aralkylmorphinans as potential opiate receptor-site-directed alkylating agents” (J Med Chem, 1977).

In experiment [1] the test system is Mus musculus. In words: Analgesic activity in Swiss-Webster mouse assessed as time required for sustainance of activity at 2 mg/kg, sc. The experiment is classed as functional. The settings on record: route subcutaneous.
Experiment [2] concerns Mus musculus. Put plainly: Ratio of morphine ED50 to compound ED50 for sc dosed Swiss-Webster mouse. The experiment is classed as functional.
Experiment [3] concerns the target T1, Opioid receptors; mu/kappa/delta (Homo sapiens, UniProt P41145+P41143+P35372). Put plainly: Displacement of [3H]naloxone from opiate receptor (unknown origin) after 10 mins in presence of NaCl. The method, boiled down:
(§1)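 [3H]naloxone 1.5×10^-9 M bound to a brain homogenate (Pert–Snyder method as modified by Pasternak, with a preincubation step), 10 min incubation. Run with and without 100 mM NaCl. Stereospecific binding was defined with 1×10^-6 M levallorphan. IC50 is the concentration giving 50% inhibition of stereospecific binding, and the ratio is IC50 with NaCl over IC50 without.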
(In general: Displacement assays read how much labelled ligand stays bound in the presence of the test substance.)

Experiment [4] deals with T1, Opioid receptors; mu/kappa/delta. Put plainly: Displacement of [3H]naloxone from opiate receptor (unknown origin) after 10 mins.
In experiment [5] the test system is Mus musculus. In words: Analgesic activity in Swiss-Webster mouse at 2 mg/kg, sc in presence of naloxone. It counts as functional, organism-based. Details: dose 2 mg/kg. A digest of the protocol: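 Mice were pretreated with naloxone, then given blocker 2 mg/kg sc. After 2 h, when the naloxone effect had ended, morphine analgesia was tested in the same animals (modified D'Amour–Smith). Counts are responders per 10 mice.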

Experiment [6] deals with Mus musculus. Put plainly: Inhibition of morphine sulfate-induced analgesic activity in Swiss-Webster mouse at 2 to 32 mg/kg, sc after 2 to 4 hrs. It counts as functional, organism-based. A digest of the protocol:
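Male Swiss-Webster mice received the maleimide blocker sc at 2, 8 or 32 mg/kg (40% propylene glycol). Morphine sulfate dose-response was run after reaction time returned to control (2, 3 or 4 h). Morphine ED50 and 95% limits were taken by Litchfield–Wilcoxon, and curve slopes were compared.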

Experiment [7] relates to Mus musculus. In words: Analgesic activity in sc dosed Swiss-Webster mouse time of peak effect. It counts as functional.
The species named for experiment [8] is Mus musculus. Put plainly: Narcotic agonist activity in morphine-dependent mouse assessed as suppression of abstinence. The experiment is classed as functional, organism-based. The method, boiled down:
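Single-dose suppression test in morphine-dependent mice after withdrawal (method of Takemori et al.); compound given sc.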

Experiment [9] deals with Mus musculus. Put plainly: Analgesic activity in sc dosed Swiss-Webster mouse after 30 mins. The following applies: 0.5 h. The experiment is classed as functional.
For experiment [10], the target named is T1, Opioid receptors; mu/kappa/delta. Put plainly: Ratio of IC50 for opiate receptor (unknown origin) after 10 mins in presence of NaCl to IC50 for opiate receptor (unknown origin) after 10 mins. The method, boiled down: as §1
In experiment [11] the test system is Mus musculus. In words: Analgesic activity in Swiss-Webster mouse assessed as time required for sustainance of activity at 70 mg/kg, sc. The settings on record: route subcutaneous. It counts as functional.
The test system of experiment [12] is Mus musculus. Put plainly: Analgesic activity in sc dosed Swiss-Webster mouse after 6.5 hrs. It counts as functional, organism-based.

Active and inactive are the calls of the source. The calls are words filed in the database; no cut-off is given here.

For orientation: ED50 means the dose at which the effect has come halfway, by size or by number of responders. A low value points to greater potency.

T1 sequence (P35372 whole entry, looked up): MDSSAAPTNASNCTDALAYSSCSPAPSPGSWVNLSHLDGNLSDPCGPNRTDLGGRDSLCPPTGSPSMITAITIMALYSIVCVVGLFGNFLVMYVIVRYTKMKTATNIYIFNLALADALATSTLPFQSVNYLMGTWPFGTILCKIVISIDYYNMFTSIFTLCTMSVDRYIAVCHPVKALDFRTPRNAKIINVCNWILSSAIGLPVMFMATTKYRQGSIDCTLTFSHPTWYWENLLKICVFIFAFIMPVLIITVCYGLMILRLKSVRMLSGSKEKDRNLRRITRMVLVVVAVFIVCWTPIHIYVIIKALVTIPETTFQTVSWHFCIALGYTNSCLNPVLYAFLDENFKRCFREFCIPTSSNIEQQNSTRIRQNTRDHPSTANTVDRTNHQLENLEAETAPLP
T1 sequence (P41143 whole entry, looked up): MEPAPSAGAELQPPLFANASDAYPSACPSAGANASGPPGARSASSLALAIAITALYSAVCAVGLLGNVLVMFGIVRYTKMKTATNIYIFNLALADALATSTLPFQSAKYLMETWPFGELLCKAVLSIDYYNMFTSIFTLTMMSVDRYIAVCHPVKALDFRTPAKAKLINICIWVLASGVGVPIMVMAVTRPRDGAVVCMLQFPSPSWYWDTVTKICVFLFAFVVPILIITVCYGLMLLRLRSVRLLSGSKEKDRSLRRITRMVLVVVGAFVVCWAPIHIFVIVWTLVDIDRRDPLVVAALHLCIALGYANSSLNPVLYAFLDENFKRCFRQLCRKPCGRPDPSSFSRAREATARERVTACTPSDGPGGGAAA
T1 sequence (P41145 whole entry, looked up): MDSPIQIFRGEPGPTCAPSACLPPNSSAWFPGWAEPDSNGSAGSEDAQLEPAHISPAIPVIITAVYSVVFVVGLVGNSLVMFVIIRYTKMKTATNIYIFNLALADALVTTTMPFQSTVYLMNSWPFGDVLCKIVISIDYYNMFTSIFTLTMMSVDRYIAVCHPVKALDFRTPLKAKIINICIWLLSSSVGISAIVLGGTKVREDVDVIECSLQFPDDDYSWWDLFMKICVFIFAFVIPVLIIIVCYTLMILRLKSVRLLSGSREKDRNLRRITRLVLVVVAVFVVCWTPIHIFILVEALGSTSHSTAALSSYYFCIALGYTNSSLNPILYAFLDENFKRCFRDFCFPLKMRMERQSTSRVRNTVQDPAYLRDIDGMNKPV

Regarding `O=C1C=CC(=O)N1c1ccc(CCN2CC[C@]34CCCC[C@H]3[C@H]2Cc2ccc(O)cc24)cc1`, the Time with Mus musculus [1] was determined as 2 h; with Mus musculus [7] it was 30 min. In addition, in the experiment with Mus musculus [2], the “Ratio ED50” value was 4. Further, the values for the IC50 in experiment [3] and in experiment [4] were 5.7 ×10⁻⁸ M and 5.3 nM, respectively. For the same compound, the outcome in the experiment on Mus musculus [5] was inactive. The inhibition result in the experiment with Mus musculus [6] and in the experiment listed under Mus musculus [8] was “Active” throughout. Moreover, the ED50 in the experiment with Mus musculus [9] was found to be 1.1 mg/kg. For the same compound, the Ratio IC50 in experiment [10] is over 10.

Regarding `O=C(CBr)Nc1ccccc1CCN1CC[C@]23CCCC[C@H]2[C@H]1Cc1ccc(O)cc13`, the figures for the Time in the experiment with Mus musculus [11] and with Mus musculus [7] were 6.5 h and 30 min, respectively. The same compound gave an ED50 with Mus musculus [9] of 16 mg/kg. Besides, the result with Mus musculus [12] was Active.
